Tests used:
[1] = system: Plasmodium falciparum; experiment: Antiplasmodial activity against chloroquine-resistant Plasmodium falciparum W2 infected in human A+ erythrocytes assessed as inhibition of [3H]-hypoxanthine incorporation after 42 hrs by beta counting method; type: functional, cell-based
Outline: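 W2 parasites cultured at 37 °C in A+ human erythrocytes in RPMI 1640 with 10% A+ human serum, under low O2 (3% O2, 5% CO2). Compound dilutions were tested at 1% parasitemia and 1% haematocrit. [3H]-hypoxanthine uptake was read by beta counting after 42 h. IC50 was derived by curve fitting relative to drug-free controls.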

[2] = Cytotoxicity against African green monkey BGM cells assessed as lethality after 24 hrs by neutral red dye based assay; type: cell-based; settings: chlorocebus aethiops, read-out: MLD50
Outline: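 BGM monkey kidney cells grown in RPMI 1640 with 10% heat-inactivated foetal serum and gentamicin. Cells were seeded at 1 × 10⁵ cells/mL and left 18 h to adhere. Compounds were added across a 1000–1 dilution range for 24 h at 37 °C in 5% CO2. Cells took up neutral red for 2 h, were fixed with formaldehyde/CaCl2 and extracted with alcohol-acetic acid, then read at A540. Viability is % of untreated cells; MLD50 was calculated from this.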

[3] = Selectivity index, ratio of MLD50 for african green monkey BGM cells to IC50 for chloroquine-resistant Plasmodium falciparum W2 infected in human A+ erythrocytes by [3H]-hypoxanthine incorporation assay; type: toxicity, cell-based; settings: read-out: Selectivity Index
[4] = target: Dihydroorotate dehydrogenase (quinone), mitochondrial (Homo sapiens) (UniProt Q02127); experiment: Inhibition of recombinant human DHODH assessed as residual activity at 50 uM using L-dihydroorotate as substrate by DCIP-based colorimetric assay relative to control
Outline: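 Recombinant human DHODH at 20 nM final, in 50 mM Tris pH 8.15 with 150 mM KCl and 0.1% Triton X-100. Substrate was 1 mM L-dihydroorotate, with CoQ0 as acceptor and DCIP as dye. DCIP reduction was followed at 610 nm for 60 s at 25 °C, against a no-enzyme reference. Four replicates per concentration; activity is % of the uninhibited control.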

[5] = system: Plasmodium falciparum; experiment: Inhibition of N-terminally truncated Plasmodium falciparum SUMO-tagged DHODH (159 to 569 residues) expressed in Escherichia coli BL21(DE3) assessed as residual activity at 50 uM using L-dihydroorotate as substrate by DCIP-based colorimetric assay relative to control
Outline: (§1)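 Recombinant PfDHODH expressed in E. coli BL21(DE3) from a SUMO-His construct, IPTG-induced. Purified by Ni-NTA, then ULP1 tag cleavage, then size exclusion. Activity measured as continuous DCIP reduction at 600 nm over 60 s at 25 °C. Reaction: 50 mM Tris pH 8.15, 150 mM KCl, 0.1% Triton X-100, 1 mM L-dihydroorotate, 100 µM CoQ₀, 60 µM DCIP, 50 nM enzyme. Four replicates per concentration; activity relative to no-inhibitor control. IC50 from nonlinear fit.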

[6] = system: Plasmodium falciparum; experiment: Antiplasmodial activity against chloroquine-resistant Plasmodium falciparum W2 infected in human A+ erythrocytes after 48 hrs by SYBR Green based fluorescence assay; type: functional, cell-based; settings: W2, 48 h
Outline: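 W2 parasites kept at 37 °C in A+ human red cells in RPMI 1640 with 10% A+ human serum, under 3% O2/5% CO2/91% N2. Serial dilutions were run at 0.5% parasitemia and 2% haematocrit for 48 h at 37 °C. Cells were lysed in Tris/EDTA/saponin/Triton buffer with SYBR Safe for 30 min in the dark, then read at ex 485/em 535 nm. IC50 was curve-fitted against drug-free controls.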

[7] = Solubility of the compound at >100 uM; type: physicochemical
[8] = Selectivity index, ratio of MLD50 for african green monkey BGM cells to IC50 for chloroquine-resistant Plasmodium falciparum W2 infected in human A+ erythrocytes by SYBR Green based fluorescence assay; type: toxicity, cell-based
[9] = system: Plasmodium falciparum; experiment: Antiplasmodial activity against chloroquine-resistant Plasmodium falciparum W2 infected in human A+ erythrocytes by HRP2 detection based ELISA; type: functional, cell-based
Outline: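 W2 blood-stage culture in A+ human erythrocytes in RPMI 1640 with 10% A+ human serum at 37 °C, under 3% O2/5% CO2. Growth was read with monoclonal antibodies against histidine- and alanine-rich protein II (HRPII). IC50 was estimated by curve fitting against drug-free controls.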

[10] = Selectivity index, ratio of MLD50 for african green monkey BGM cells to IC50 for chloroquine-resistant Plasmodium falciparum W2 infected in human A+ erythrocytes by HRP2 ELISA assay; type: toxicity, cell-based; settings: read-out: Selectivity Index
[11] = Inhibition of N-terminally truncated Plasmodium falciparum SUMO-tagged DHODH (159 to 569 residues) expressed in Escherichia coli BL21(DE3) using L-dihydroorotate as substrate by DCIP-based colorimetric assay; outline: as §1
[12] = system: Plasmodium berghei; experiment: Antimalarial activity against Plasmodium berghei NK65 infected in mouse assessed as reduction in parasitemia at 5 mg/kg, po administered daily for 3 consecutive days starting 24 hrs post inoculum challenge containing parasitized red blood cells measured on day 5 by giemsa staining based microscopic method; type: functional
Outline: (§2)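 P. berghei NK65 maintained by weekly blood passage. Mice inoculated i.p. with 1 × 10⁶ infected erythrocytes, randomized after ~24 h into groups of five. Oral dosing at 5 mg/kg once daily for 3 days, freshly diluted in 3% DMSO in RPMI; vehicle and amodiaquine controls. Parasitemia read on Giemsa-stained, methanol-fixed tail-blood thin smears. Inhibition is relative to untreated mice, taken as 100% growth.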

[13] = system: Plasmodium berghei; experiment: Antimalarial activity against Plasmodium berghei NK65 infected in mouse assessed as reduction in parasitemia at 5 mg/kg, po administered daily for 3 consecutive days starting 24 hrs post inoculum challenge containing parasitized red blood cells measured on day 7 by giemsa staining based microscopic method; type: functional; outline: as §2
[14] = system: Plasmodium berghei; experiment: Antimalarial activity against Plasmodium berghei NK65 infected in mouse assessed as reduction in parasitemia at 5 mg/kg, po administered daily for 3 consecutive days starting 24 hrs post inoculum challenge containing parasitized red blood cells measured on day 9 by giemsa staining based microscopic method; type: functional; outline: as §2
[15] = system: Plasmodium berghei; experiment: Antimalarial activity against Plasmodium berghei NK65 infected in mouse assessed as reduction in parasitemia at 5 mg/kg, po administered daily for 3 consecutive days starting 24 hrs post inoculum challenge containing parasitized red blood cells measured on day 11 by giemsa staining based microscopic method; type: functional; outline: as §2

Dihydroorotate dehydrogenase (quinone), mitochondrial (Homo sapiens), sequence (Q02127 whole entry): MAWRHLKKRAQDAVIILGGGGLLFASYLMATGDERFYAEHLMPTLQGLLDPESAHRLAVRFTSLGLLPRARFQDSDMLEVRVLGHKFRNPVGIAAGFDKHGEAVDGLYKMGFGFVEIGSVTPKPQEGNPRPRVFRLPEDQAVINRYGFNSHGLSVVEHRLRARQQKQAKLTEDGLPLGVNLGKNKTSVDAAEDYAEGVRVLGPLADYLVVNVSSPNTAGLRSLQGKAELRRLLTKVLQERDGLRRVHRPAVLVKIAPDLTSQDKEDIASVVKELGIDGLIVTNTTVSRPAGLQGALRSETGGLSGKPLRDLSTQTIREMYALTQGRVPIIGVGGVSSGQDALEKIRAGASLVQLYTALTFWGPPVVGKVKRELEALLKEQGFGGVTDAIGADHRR

Compound	IC50 [1]	CC50 at 24 h [2]	selectivity ratio [3]	Activity [4]	Activity [5]	IC50 [6]	solubility [7]	selectivity ratio [8]	IC50 [9]	selectivity ratio [10]	IC50 [11]	inhibition in vivo at 5 mg/kg [12]	inhibition in vivo at 5 mg/kg [13]	inhibition in vivo at 5 mg/kg [14]	inhibition in vivo at 5 mg/kg [15]
Cc1cc2nc(C(F)(F)F)cc(Nc3ccccc3)n2n1	17.1 µM	261 µM	15.2	122%	77%	17.1 µM	Insoluble	15.2	–	–	–	–	–	–	–
Cc1cc(Nc2ccc(Cl)cc2)n2nc(C(F)(F)F)cc2n1	50.3 µM	67.5 µM	1.3	121%	52%	–	–	–	67.5 µM	1	23 µM	–	–	–	–
Cc1cc(Nc2ccc(C(F)(F)F)cc2)n2nc(C(F)(F)F)cc2n1	47.2 µM	108 µM	2.3	95%	33%	–	–	–	30.6 µM	3.5	> 100 µM	–	–	–	–
Cc1cc(Nc2ccccc2C(F)(F)F)n2nc(C(F)(F)F)cc2n1	50 µM	228 µM	4.6	93%	48%	–	–	–	44.4 µM	5.1	–	–	–	–	–
Cc1cc2nc(C(F)(F)F)cc(Nc3ccc4ccccc4c3)n2n1	10 µM	2340 µM	234	101%	60%	10 µM	Insoluble	234	–	–	0.16 µM	25%	1%	4%	29%
Cc1cc(Nc2ccccc2)n2nc(C(F)(F)F)cc2n1	> 171 µM	856 µM	–	113%	88%	–	–	–	> 171 µM	–	–	–	–	–	–
Cc1cc(Nc2ccc(Cl)cc2)n2nc(C)cc2n1	25.7 µM	566 µM	22	95%	74%	–	–	–	23.5 µM	24.1	–	–	–	–	–
COc1cc(Nc2cc(C)nc3cc(C(F)(F)F)nn23)cc(OC)c1	> 142 µM	256 µM	–	95%	57%	–	–	–	> 142 µM	–	> 400 µM	–	–	–	–
COc1cc(Nc2cc(C(F)(F)F)nc3cc(C)nn23)cc(OC)c1	8.6 µM	> 2840 µM	> 330	104%	77%	8.6 µM	Insoluble	> 330	–	–	–	–	–	–	–
Cc1cc(Nc2ccccc2)n2nc(C)cc2n1	67.2 µM	315 µM	4.7	104%	66%	–	–	–	92.4 µM	3.4	–	–	–	–	–
Cc1cc(Nc2ccc3ccccc3c2)n2nc(C)cc2n1	5.1 µM	406 µM	79.6	71.9%	41%	5.1 µM	Insoluble	79.6	–	–	4 µM	50%	40%	53%	65%
Cc1cc(Nc2ccccc2C(F)(F)F)n2nc(C)cc2n1	42.5 µM	105 µM	2.5	96%	94%	–	–	–	49 µM	2.1	–	–	–	–	–
Cc1cc(Nc2ccc3ccccc3c2)n2nc(C(F)(F)F)nc2n1	–	425 µM	18.5	–	37%	–	–	–	–	18.5	0.7 µM	–	–	–	–
Cc1cc(Nc2ccc(C(F)(F)F)cc2)n2nc(C)cc2n1	15.7 µM	85 µM	5.4	88%	34.3%	–	–	–	8.5 µM	10	24 µM	–	–	–	–
CCN(CC)Cc1cc(Nc2ccnc3cc(Cl)ccc23)ccc1O [AMODIAQUINE]	0.006 µM	–	–	–	79%	0.006 µM	–	–	–	–	> 400 µM	100%	100%	100%	100%
COc1cc(Nc2cc(C)nc3cc(C)nn23)cc(OC)c1	26.8 µM	188 µM	7	80%	42%	–	–	–	21.5 µM	8.7	> 400 µM	–	–	–	–
